From ChEMBL document CHEMBL1151715, “Novel D-xylose derivatives stimulate muscle glucose uptake by activating AMP-activated protein kinase alpha” (J Med Chem, 2008)
Activity calls are given as the source filed them. The rule behind the calls is not given here.

Tests used:
[1] = test system: L6; assay: Inhibition of [3H]2-deoxy-D-glucose uptake in rat L6 cells at 20 mM in presence of 100 nM wortmannin; assay type: functional, cell-based
Summary of the method: (§1)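 L6 myotubes at 23 mM D-glucose received 100 nM wortmannin 30 min before the agents. Treatment ran in 10% FCS medium for 7 h (18 h for the 5 µM agent). A 5-min [3H]dGlc uptake (0.1 mM dGlc, 1.3 µCi/mL) in PBS at room temperature followed, with the vehicle basal rate set to 100%.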

[2] = test system: L6; assay: Activation of AMPKalpha in rat L6 cells assessed as ATP concentration per mg of protein at 20 mM in presence of 23 mM D-glucose; assay type: cell-based
Summary of the method: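 L6 myotubes were preconditioned at 5.0 or 23.0 mM D-glucose for 24 h, then treated. Cells were washed in cold 0.15 M Tris-HCl pH 7.75 and extracted with ice-cold 0.5% TCA. The cleared supernatant was assayed with luciferase/D-luciferin luminescence at room temperature against an ATP standard curve, expressed per mg protein. DNP 5 mM for 10 min served as the positive control.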

[3] = test system: L6; assay: Increase in GLUT4myc abundance in rat L6 cell membrane at 20 mM after 7 hrs; assay type: functional, cell-based
Summary of the method: (§2)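 Myc-tagged GLUT1 or GLUT4 L6 myotubes were preconditioned at 5.5 or 23.0 mM glucose for 24 h, then treated in 10% FCS medium for 7 h (18 h for the 5 µM agent). Insulin was 200 nM for 30 min. Intact cells were labeled with rabbit anti-myc (1:200), fixed in 3% formaldehyde, and given HRP anti-rabbit IgG (1:2000). OPD colour was read at 492 nm.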

[4] = test system: L6; assay: Increase in [3H]2-deoxy-D-glucose uptake in rat L6 cells at 20 mM preincubated 24 hrs with D-glucose assessed after 6 hrs relative to control; assay type: functional
Summary of the method: (§3)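 L6 myotubes were preconditioned 24 h at 23.0 mM D-glucose, then incubated up to 10 h in the same medium plus pentose (20.0 mM for time course; dose-response for half-maximal and maximal). Cells were washed with PBS, then given a 5-min room-temperature uptake of 0.1 mM dGlc with 1.3 µCi/mL [3H]dGlc. Counts were normalised to protein against untreated controls.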

[5] = test system: L6; assay: Increase in GLUT1myc abundance in rat L6 cell membrane at 20 mM after 7 hrs; assay type: functional, cell-based; summary of the method: as §2
[6] = test system: L6; assay: Maximal stimulation of [3H]2-deoxy-D-glucose uptake in rat L6 cells preincubated 24 hrs with D-glucose assessed after 6 hrs; assay type: functional; summary of the method: as §3
[7] = test system: L6; assay: Increase in GLUT1myc abundance in rat L6 cell membrane at 150 uM after 7 hrs; assay type: functional, cell-based; summary of the method: as §2
[8] = Effect on [3H]2-deoxy-D-glucose uptake in human skeletal muscle cells at 20 mM relative to control; assay type: functional
[9] = test system: L6; assay: Activation of 5-AMP-induced AMPKalpha in rat L6 cells assessed as reduction in Tyr172 phosphorylation at 20 mM relative to control in presence of compound C; assay type: cell-based; design: scale not given: the % may be the effect or the level left
[10] = test system: L6; assay: Induction of [3H]2-deoxy-D-glucose uptake in rat L6 cells at 20 mM after 6 hrs relative to control; assay type: functional; summary of the method: as §3
[11] = test system: L6; assay: Activation of 5-AMP-induced AMPKalpha in rat L6 cells assessed as Tyr172 phosphorylation at 20 mM relative to control; assay type: cell-based
Summary of the method: (§4)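 L6 myotubes preconditioned 24 h in αMEM with 2% FCS and 23.0 mM D-glucose, then given fresh medium with 10% (v/v) FCS, 23.0 mM D-glucose and test agent; controls received vehicle. Whole-cell lysates (Tris pH 7.5 with phosphatase and protease inhibitors) were blotted for AMPKα and […]-AMPKα, detected by ECL, and bands quantified by densitometry.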

[12] = test system: L6; assay: Increase in GLUT1myc abundance in rat L6 cell membrane at 5 µM after 18 hrs; assay type: functional, cell-based; summary of the method: as §2
[13] = test system: L6; assay: Effect on [3H]2-deoxy-D-glucose uptake in rat L6 cells at 20 mM after 7 hrs relative to control in presence of insulin; assay type: functional, cell-based
Summary of the method: (§5)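 L6 myotubes were preconditioned 24 h at 23.0 mM D-glucose, then given fresh αMEM with 23.0 mM D-glucose plus agent for 7 h. Insulin (200 nM) was added for the last 30 min. A 5-min [3H]dGlc uptake (0.1 mM dGlc, 1.3 µCi/mL) was run in PBS at room temperature, with the 23.0 mM glucose basal rate set to 100%.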

[14] = test system: L6; assay: Decrease in GLUT4myc abundance in rat L6 cell membrane pretreated with 23.0 mM D-glucose for 24 hrs at 20 mM after 7 hrs; assay type: functional; design: scale not given: the % may be the effect or the level left
[15] = test system: L6; assay: Increase in GLUT1myc abundance in rat L6 cell membrane at 50 uM after 7 hrs; assay type: functional, cell-based; summary of the method: as §2
[16] = organism: Homo sapiens; assay: Activation of 5-AMP-induced AMPKalpha in human skeletal muscle cells assessed as Tyr172 phosphorylation at 20 mM relative to control
Summary of the method: (§6)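 Primary human skeletal myoblasts from the rectus abdominis of a donor were differentiated into myotubes and treated in medium with 10% (v/v) FCS, 23.0 mM D-glucose and agent, with vehicle controls. Whole-cell lysates were Western blotted for total AMPKα and […]-AMPKα, with ECL detection and densitometry.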

[17] = test system: L6; assay: Induction of [3H]3-O-methyl-D-glucose uptake in rat L6 cells at 20 mM after 6 hrs relative to control; assay type: functional
Summary of the method: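 L6 myotubes were preconditioned 24 h at 23.0 mM glucose, then given D-xylose at 20.0 mM for 6 h. Cells were PBS-washed and incubated 90 s at room temperature with 10 µM 3-O-methylglucose, 5.0 µCi/mL [3H]MeGlc and 0.5 µCi/mL [14C]sucrose. The stop wash was ice-cold PBS with 20 mM glucose, 10 µM cytochalasin B and 2 mM HgCl2. Extracellular 3H was subtracted using sucrose counts.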

[18] = test system: L6; assay: Half-maximal stimulation of [3H]2-deoxy-D-glucose uptake in rat L6 cells preincubated 24 hrs with D-glucose assessed after 6 hrs; assay type: functional; summary of the method: as §3
[19] = test system: L6; assay: Effect on [3H]2-deoxy-D-glucose uptake in rat L6 cells at 20 mM upto 48 hrs relative to control; assay type: functional
[20] = Cytotoxicity against rat L6 cells by MTT assay; assay type: cell-based
Summary of the method: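 MTT assay on L6 myotubes after the treatment incubations: MTT at 2 mg/mL in αMEM for 30 min at 37 °C, formazan dissolved in DMSO, absorbance read at 570 nm.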

[21] = test system: L6; assay: Effect on [3H]2-deoxy-D-glucose uptake in rat L6 cells at 5 mM after 7 hrs relative to control in presence of insulin; assay type: functional, cell-based; summary of the method: as §5
[22] = test system: L6; assay: Increase in [3H]2-deoxy-D-glucose uptake in rat L6 cells preincubated with 23 mM D-glucose for 24 hrs at 5 mM after 7 hrs relative to control; assay type: functional; summary of the method: as §5
[23] = test system: L6; assay: (§7) Effect on [3H]2-deoxy-D-glucose uptake in rat L6 cells at 50 uM relative to control; assay type: functional
Summary of the method: (§8)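 L6 myotubes were held in αMEM with 2% FCS and 23.0 mM D-glucose for 24 h. They were then treated with increasing concentrations in medium with 10% FCS and 23.0 mM D-glucose for 7 or 18 h; vehicle controls ran 18 h. After washing, uptake was measured with 0.1 mM dGlc plus 1.3 µCi/mL [3H]dGlc in PBS pH 7.4 for 5 min at room temperature. Ice-cold PBS stop, SDS lysis, scintillation counting; basal rate set to 100%.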

[24] = organism: Homo sapiens; assay: Activation of 5-AMP-induced AMPKalpha in human skeletal muscle cells assessed as […] phosphorylation at 4 mM relative to control
Summary of the method: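 Primary human skeletal muscle myoblasts (rectus abdominis, donor) were differentiated into myotubes using the supplier's protocol. The agent was given at 4 mM for 1 h. Whole-cell lysates were separated by SDS-PAGE and Western blotted for AMPKα and […]-AMPKα, with HRP anti-rabbit IgG and ECL detection. Bands were quantified by film densitometry.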

[25] = test system: L6; assay: Effect on [3H]2-deoxy-D-glucose uptake in rat L6 cells at 100 uM relative to control; assay type: functional; summary of the method: as §8
[26] = test system: L6; assay: Activation of 5-AMP-induced AMPKalpha in rat L6 cells assessed as […] phosphorylation at 50 uM relative to control in presence of compound C; assay type: cell-based
[27] = test system: L6; assay: Activation of 5-AMP-induced AMPKalpha in rat L6 cells assessed as […] phosphorylation at 50 uM relative to control; assay type: cell-based; summary of the method: as §4
[28] = Effect on [3H]2-deoxy-D-glucose uptake in human skeletal muscle cells at 50 uM relative to control; assay type: functional
[29] = test system: L6; assay: Inhibition of [3H]2-deoxy-D-glucose uptake in rat L6 cells at 50 uM in presence of 100 nM wortmannin; assay type: functional, cell-based; summary of the method: as §1
[30] = test system: L6; assay: Increase in GLUT4myc abundance in rat L6 cell membrane at 50 uM after 7 hrs; assay type: functional, cell-based; summary of the method: as §2
[31] = test system: L6; assay: as §7; assay type: functional, cell-based; settings: TDE = time-dependent effect; summary of the method: as §8
[32] = test system: L6; assay: (§9) Effect on [3H]2-deoxy-D-glucose uptake in rat L6 cells at 150 uM relative to control; assay type: functional, cell-based; settings: TDE = time-dependent effect; summary of the method: as §8
[33] = organism: Homo sapiens; assay: Activation of 5-AMP-induced AMPKalpha in human skeletal muscle cells assessed as […] phosphorylation at 50 uM relative to control; summary of the method: as §6
[34] = test system: L6; assay: Effect on [3H]2-deoxy-D-glucose uptake in rat L6 cells at 5 uM relative to control; assay type: functional, cell-based; settings: TDE = time-dependent effect; summary of the method: as §8
[35] = test system: L6; assay: as §9; assay type: functional; summary of the method: as §8

With `O=C[C@H](O)[C@@H](O)[C@H](O)CO` [XYLOSE] the Activity [1] was “Active”, the Activity [2] was 1.6 mmol and the Activity [3] was “Active”. For the same molecule, the fold change (FC) [4] was 1.77, the Activity ([5]; 20 mM) was “inactive” and the Activity [6] was 13.7 mM. For the same molecule, the Activity [7] was “inactive”, the “fold change (FC)” value [8] was 1.43 and the Activity [9] was 68.9%. For the same molecule, the “fold change (FC)” value [10] was 1.51, the fold change (FC) [11] was 3.23 and the Activity [12] was “inactive”. For the same molecule, the Activity [13] was “Active”, the Activity [14] was 50% and the Activity [15] was “inactive”. For the same molecule, the Activity [16] was “Active”, the “fold change (FC)” value [17] was 1.69 and the Activity [18] was 5.8 mM.

For `CO[C@@H]1COC(O)[C@H](O)[C@H]1O` (stereo not given in full), the “fold change (FC)” value [19] was 0.99 and the MCC [20] was 50000 µM.

For `CCO[C@H]1[C@H](O)COC(O)[C@@H]1O` (stereo not given in full), the Activity [21] was “Active” and the “fold change (FC)” value [22] was 2.79.

For `CC1(C)O[C@H]2O[C@H](CO)[C@H](O)[C@H]2O1`, the MCC [20] was 150 µM and the “fold change (FC)” value [23] was 0.94.

With `NC(=O)c1ncn([C@@H]2O[C@H](COP(=O)(O)O)[C@@H](O)[C@H]2O)c1N` the Activity [24] was “Active”.

For `CCCCO[C@H]1[C@H](O)COC(O)[C@@H]1O` (stereo not given in full), the “fold change (FC)” value [19] was 0.94 and the MCC [20] was 1000 µM.

For `O[C@H]1OC[C@@H](OCc2ccccc2)[C@H](OCc2ccccc2)[C@H]1OCc1ccccc1`, the MCC [20] was 200 µM and the “fold change (FC)” value [25] was 0.94.

In the case of `CCCO[C@H]1[C@H](O)COC(O)[C@@H]1O` (stereo not given in full), the Activity [21] is reported as “Active” and the “fold change (FC)” value [22] is reported as 3.89.

For `CCCS[C@@H]1OC[C@@H](O)[C@H](O)[C@H]1O`, the MCC [20] was 200 µM and the “fold change (FC)” value [25] was 0.92.

For `OC1OC[C@@H](O)[C@@H](O)[C@@H]1O` (stereo partly drawn) [D-ARABINOSE], the “fold change (FC)” value [4] was 1.38.

For `CCSC(SCC)[C@@H]1O[C@H](c2ccccc2)O[C@H](CO)[C@@H]1OC`, the Activity [26] was 69.2%, the fold change (FC) [27] was 3.98 and the “fold change (FC)” value [28] was 1.4. The Activity ([5]; 50 uM, in the assay text read “at 50 uM” for “at 20 mM”) was “inactive”, the Activity [7] was “inactive” and the Activity [29] was “Active”. For the same molecule, the Activity [30] was “Active”, the Activity [12] was “inactive” and the Activity [31] was “tde”. The Activity [32] was “tde”, the Activity [15] was “inactive” and the Activity [33] was “Active”. The Activity [34] was “tde”.

Molecule `CO[C@H]1C(O)OC[C@@H](O)[C@@H]1O` (stereo not given in full) has an MCC [20] of 50000 µM.

For `CCCCCCCCCCCC(=O)S[C@@H]1OC[C@@H](O)[C@H](O)[C@H]1O`, the “fold change (FC)” value [35] was 0.98 and the MCC [20] was 400 µM.
